Key:
Nociceptin receptor [1] = target: T1, Nociceptin receptor (Homo sapiens, UniProt P41146); test: Displacement of [125I]Tyr14-nociceptin from human ORL1 receptor expressed in CHO cells; type: cell-based
Procedure, shortened: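 Competition binding to human ORL1 receptors transfected into CHO cells, with [¹²⁵I][Tyr¹⁴]nociceptin as radioligand; values given as IC₅₀.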

Nociceptin receptor [2] = target: T1, Nociceptin receptor; test: Displacement of [125I]Tyr14-nociceptin from human ORL1 receptor expressed in CHO cells at 1 uM; type: cell-based
Procedure, shortened: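 Same radioligand displacement at human ORL1 in CHO cells ([¹²⁵I][Tyr¹⁴]nociceptin), but reported as % inhibition of binding at a single 1 μM test concentration.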

Nociceptin receptor [3] = target: T1, Nociceptin receptor; test: Antagonist activity at human cloned ORL1 receptor expressed in CHO cells assessed as inhibition of nociceptin/orphanin FQ-stimulated [35S]GTPgammaS binding; type: functional, cell-based
Procedure, shortened: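 Functional antagonism measured by stimulation of [³⁵S]GTPγS binding to membranes from CHO cells expressing ORL1, run per an earlier published protocol.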

MDR1 (human) = test: Apparent permeability across pig L-MDR1 cells overexpressing human MDR1; type: ADME, cell-based, Sus scrofa; details: LLC-PK1
Procedure, shortened: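 P-gp transporter efflux assay: apparent permeability (Papp) reported in 10⁻⁶ cm/s; efflux expressed as the B–A/A–B ratio, with ratio accuracy considered compromised when Papp <10.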

[4] = target: Voltage-gated inwardly rectifying potassium channel KCNH2 (Homo sapiens, UniProt Q12809); test: Displacement of [35S]MK499 from human ERG expressed in HEK293 cells overexpressing Ikr channel protein; type: cell-based
Voltage-gated inwardly rectifying potassium channel KCNH2, sequence (Q12809 whole entry): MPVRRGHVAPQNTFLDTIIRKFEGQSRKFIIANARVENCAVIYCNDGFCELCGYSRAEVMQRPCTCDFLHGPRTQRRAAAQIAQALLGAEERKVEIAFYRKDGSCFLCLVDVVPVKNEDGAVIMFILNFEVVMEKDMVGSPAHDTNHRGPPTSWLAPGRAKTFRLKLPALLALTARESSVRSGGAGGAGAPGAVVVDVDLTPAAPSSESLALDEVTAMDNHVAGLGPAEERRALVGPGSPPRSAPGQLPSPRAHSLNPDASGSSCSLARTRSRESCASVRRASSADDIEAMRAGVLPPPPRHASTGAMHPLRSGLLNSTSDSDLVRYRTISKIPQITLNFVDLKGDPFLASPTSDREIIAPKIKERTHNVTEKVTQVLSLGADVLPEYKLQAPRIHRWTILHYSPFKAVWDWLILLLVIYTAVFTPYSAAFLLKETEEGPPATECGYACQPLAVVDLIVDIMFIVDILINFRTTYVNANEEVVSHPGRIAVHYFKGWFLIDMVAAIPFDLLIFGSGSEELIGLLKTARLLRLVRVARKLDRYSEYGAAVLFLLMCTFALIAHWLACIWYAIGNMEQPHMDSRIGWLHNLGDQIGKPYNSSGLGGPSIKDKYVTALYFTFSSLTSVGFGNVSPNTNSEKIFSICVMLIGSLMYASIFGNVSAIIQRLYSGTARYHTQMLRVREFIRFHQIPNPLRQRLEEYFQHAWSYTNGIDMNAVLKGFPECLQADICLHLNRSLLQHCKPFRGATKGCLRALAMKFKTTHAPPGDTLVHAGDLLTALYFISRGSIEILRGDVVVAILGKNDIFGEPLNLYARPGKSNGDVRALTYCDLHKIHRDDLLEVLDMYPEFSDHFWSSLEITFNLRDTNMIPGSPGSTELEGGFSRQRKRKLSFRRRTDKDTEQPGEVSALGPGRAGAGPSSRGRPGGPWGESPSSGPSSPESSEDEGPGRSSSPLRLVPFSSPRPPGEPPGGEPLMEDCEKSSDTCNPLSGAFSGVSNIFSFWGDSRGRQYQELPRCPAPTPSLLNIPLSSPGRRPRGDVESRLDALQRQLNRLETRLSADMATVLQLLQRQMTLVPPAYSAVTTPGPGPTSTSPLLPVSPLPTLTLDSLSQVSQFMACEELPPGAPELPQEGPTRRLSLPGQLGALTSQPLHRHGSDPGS

[5] = Efflux ratio of permeability from basolateral to apical side over apical to basolateral side in pig L-MDR1 cells overexpressing human MDR1
[6] = Metabolic stability in human liver microsomes at 1 uM after 30 mins; type: ADME, Microsome; details: read-out: Stability
Procedure, shortened: (§1)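 Parent compound at 1 μM was incubated with human or rat liver microsomes (0.25 mg protein/ml) for 30 min at 37 °C; stability was read out as % parent remaining.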

[7] = Half life in rat at 1 mg/kg, iv; type: ADME, organism-based; design: dose 1 mg/kg, route intravenous; details: in vivo
[8] = Oral bioavailability in rat at 3 mg/kg; type: ADME, organism-based; details: in vivo
[9] = Metabolic stability in rat liver microsomes at 1 uM after 30 mins; type: ADME, Microsome; details: read-out: Stability; procedure, shortened: as §1
[10] = Clearance in rat at 1 mg/kg, iv; type: ADME, organism-based; design: dose 1 mg/kg, route intravenous; details: in vivo

T1 sequence (P41146 whole entry): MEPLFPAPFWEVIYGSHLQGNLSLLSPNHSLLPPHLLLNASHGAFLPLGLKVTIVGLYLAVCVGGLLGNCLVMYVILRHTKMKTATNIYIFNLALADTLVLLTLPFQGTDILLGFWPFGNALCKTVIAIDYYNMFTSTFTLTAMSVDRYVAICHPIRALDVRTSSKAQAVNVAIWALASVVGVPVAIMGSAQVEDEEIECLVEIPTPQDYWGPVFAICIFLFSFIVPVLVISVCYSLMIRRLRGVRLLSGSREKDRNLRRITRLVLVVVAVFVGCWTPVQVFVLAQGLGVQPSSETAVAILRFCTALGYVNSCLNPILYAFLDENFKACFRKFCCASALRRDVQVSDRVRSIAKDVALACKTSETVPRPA

IC50 (Nociceptin receptor [1])	inhibition (Nociceptin receptor [2])	Structure (SMILES)	also measured
160 nM		CCC(CC)n1c(CNC2CCCC2)nc(-c2ccc(Cl)cc2Cl)c1-c1ccc(Cl)cc1	
> 1000 nM	43%	Clc1ccc(-c2c(-c3ccc(Cl)cc3Cl)nc(CNC3CCCC3)n2C2CCCC2)cc1	
> 1000 nM	44%	Cc1nn(-c2ccccc2)c(C)c1CNC1CCCC1	
> 1000 nM	32%	FC(F)(F)Cn1c(CNC2CCCC2)nc(-c2ccc(Cl)cc2Cl)c1-c1ccc(Cl)cc1	
> 1000 nM	40%	Cc1c(CNC2CCCC2)nnn1-c1ccc(F)c(F)c1	
> 1000 nM	19%	Cn1c(CNC2CCCC2)nnc1-c1cc(F)cc(F)c1	
160 nM		FCCn1c(CNC2CCCC2)nc(-c2ccc(Cl)cc2Cl)c1-c1ccc(Cl)cc1	
200 nM		Cc1c(CNC2CCCC2)cc(-c2ccc(Cl)cc2Cl)n1-c1ccc(Cl)cc1	
4.7 nM		Cc1ccc(-n2c(-c3ncccc3Cl)nc(CNC3CCCC3)c2C(C)C)cn1	IC50 (Nociceptin receptor [3]): 9.6 nM; Papp (MDR1 (human)): 25 ×10⁻⁶ cm/s; IC50 [4]: 9900 nM; Ratio [5]: 22.9
> 1000 nM	48%	Clc1ccc(-c2c(-c3ccc(Cl)cc3Cl)nc(CNC3CCCC3)n2C2CCCCC2)cc1	
190 nM		Clc1ccc(-c2c(-c3ccc(Cl)cc3Cl)nc(CNC3CCCC3)n2C2CC2)cc1	
96 nM		FCC(CF)n1c(CNC2CCCC2)nc(-c2ccc(Cl)cc2Cl)c1-c1ccc(Cl)cc1	
530 nM		Clc1ccc(-c2c(-c3ccc(Cl)cc3Cl)nc(CNC3CCCC3)n2C2CCC2)cc1	
7.6 nM		COCCc1nc(CN[C@H]2CC[C@@H](F)C2)n(C(C)C)c1-c1ccc(Cl)cc1	IC50 (Nociceptin receptor [3]): 5.6 nM; Papp (MDR1 (human)): 28.6 ×10⁻⁶ cm/s
130 nM		Clc1ccc(-c2cc(CNC3CCCC3)nn2-c2ccc(Cl)cc2Cl)cc1	
28 nM		Cc1c(CNC2CCCC2)nc(-c2ccc(Cl)cc2Cl)n1-c1ccc(Cl)cc1	
3.2 nM		CCc1c(CN[C@H]2CC[C@@H](F)C2)nc(-c2ncccc2Cl)n1-c1ccc(C)nc1	IC50 (Nociceptin receptor [3]): 2.3 nM; Papp (MDR1 (human)): 20.6 ×10⁻⁶ cm/s; remaining at 0.5 h, 1 µM [6]: 85%; half-life [7]: 30 min; IC50 [4]: 15000 nM; bioavailability [8]: 10%; Ratio [5]: 19.7; remaining at 0.5 h, 1 µM [9]: 82%; clearance [10]: 114 mL/min/kg

IC50 (Nociceptin receptor [1])	inhibition (Nociceptin receptor [2])	Structure (SMILES)	also measured
9.1 nM		Cc1ccc(-n2c(-c3ncccc3Cl)nc(CN[C@H]3CC[C@@H](F)C3)c2C)cn1	IC50 (Nociceptin receptor [3]): 3.7 nM; Papp (MDR1 (human)): 16.8 ×10⁻⁶ cm/s
26 nM		Cc1ccc(-n2c(-c3ncccc3Cl)nc(CNC3CCCC3)c2C)cn1	
1.4 nM		Cc1ccc(-n2c(-c3ncccc3Cl)nc(CN[C@H]3CC[C@@H](F)C3)c2C(C)C)cn1	IC50 (Nociceptin receptor [3]): 2.3 nM; Papp (MDR1 (human)): 24.1 ×10⁻⁶ cm/s; IC50 [4]: 15000 nM; Ratio [5]: 21.8
33 nM		CC(C)n1c(CNC2CCCC2)nc(-c2ccc(Cl)cc2Cl)c1-c1ccc(Cl)cc1	
> 1000 nM	25%	Cc1c(CNC2CCCC2)oc(-c2ccc(Cl)cc2Cl)c1-c1ccc(Cl)cc1	
160 nM		CCn1c(CNC2CCCC2)nc(-c2ccc(Cl)cc2Cl)c1-c1ccc(Cl)cc1	
> 1000 nM	26%	CC(C)(C)n1c(CNC2CCCC2)nc(-c2ccc(Cl)cc2Cl)c1-c1ccc(Cl)cc1	
500 nM		FC(F)Cn1c(CNC2CCCC2)nc(-c2ccc(Cl)cc2Cl)c1-c1ccc(Cl)cc1	
620 nM		Clc1ccc(-c2nc(CNC3CCCC3)cn2-c2ccc(Cl)cc2Cl)cc1	
> 1000 nM	28%	Clc1ccc(-c2oc(CNC3CCCC3)nc2-c2ccc(Cl)cc2Cl)cc1	
850 nM		Cn1c(CNC2CCCC2)nc(-c2ccc(Cl)cc2)c1-c1ccc(Cl)cc1Cl	
> 1000 nM	48%	Clc1ccc(-c2nc(CNC3CCCC3)nn2-c2ccc(Cl)cc2Cl)cc1	
> 1000 nM	7%	Clc1ccc(-c2sc(CNC3CCCC3)nc2-c2ccc(Cl)cc2Cl)cc1	
8.6 nM		Cc1nc(CN[C@H]2CC[C@@H](F)C2)c(C(C)C)n1-c1cc(F)cc(F)c1	IC50 (Nociceptin receptor [3]): 4.5 nM; Papp (MDR1 (human)): 34 ×10⁻⁶ cm/s; IC50 [4]: 34000 nM; Ratio [5]: 3.2
520 nM		Cn1c(CNC2CCCC2)nc(-c2ccc(Cl)cc2Cl)c1-c1ccc(Cl)cc1	
11 nM		Cc1nc(CNC2CCCC2)n(C(C)C)c1-c1ccc(Cl)cc1	Papp (MDR1 (human)): 18.2 ×10⁻⁶ cm/s; IC50 [4]: 3200 nM; Ratio [5]: 1

Structure (SMILES)	IC50 (Nociceptin receptor [1])	inhibition (Nociceptin receptor [2])	also measured
CC(C)Cn1c(CNC2CCCC2)nc(-c2ccc(Cl)cc2Cl)c1-c1ccc(Cl)cc1	540 nM		
